Data: ChEMBL document CHEMBL4715736, “Identification of anticancer agents based on the thieno[2,3-b]pyridine and 1H-pyrazole molecular scaffolds” (2016)

Experiments:
Assay type in all cases: functional
NCI/ADR-RES = assay: Growth inhibition of human NCI/ADR-RES cells assessed as cell growth at 0.1 uM incubated for 48 hrs by sulforhodamine B assay relative to control; details: read-out: Activity
M14 [1] = assay: Growth inhibition of human M14 cells assessed as cell growth at 0.01 uM incubated for 48 hrs by sulforhodamine B assay relative to control; details: read-out: Activity
OVCAR-4 = assay: Growth inhibition of human OVCAR-4 cells incubated for 48 hrs by sulforhodamine B assay; details: for CC50: read-out: LC50 (the source's name)
Summary of the method: (§1)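 NCI DTP 60-line human tumour panel. Dose-response curves were run only for ligands active in the initial 10 µM screen. GI50 (concentration giving 50% of maximal inhibition of proliferation) and TGI (concentration giving total growth inhibition) were derived from these curves.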

ACHN = assay: Growth inhibition of human ACHN cells assessed as cell growth at 1 uM incubated for 48 hrs by sulforhodamine B assay relative to control; details: read-out: Activity
MDA-MB-231 [2] = assay: Growth inhibition of human MDA-MB-231 cells assessed as cell growth at 0.1 uM incubated for 48 hrs by sulforhodamine B assay relative to control; details: read-out: Activity
NCI-H460 = assay: Growth inhibition of human NCI-H460 cells incubated for 48 hrs by sulforhodamine B assay
Summary of the method: (§2)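 NCI60 panel at the NCI Developmental Therapeutics Program. Only compounds active in the 10 µM screen went to dose-response testing. GI50, the concentration giving 50% of maximal inhibition of proliferation, and TGI, the concentration giving total growth inhibition, were derived from the dose-response curves.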

HOP-62 = assay: Growth inhibition of human HOP-62 cells incubated for 48 hrs by sulforhodamine B assay; summary of the method: as §2
HCT-116 = assay: Growth inhibition of human HCT-116 cells assessed as cell growth at 1 uM incubated for 48 hrs by sulforhodamine B assay relative to control; details: read-out: Activity
NCI-H23 = assay: Growth inhibition of human NCI-H23 cells assessed as cell growth at 0.01 uM incubated for 48 hrs by sulforhodamine B assay relative to control; details: read-out: Activity
MCF7 = assay: Growth inhibition of human MCF7 cells assessed as cell growth at 100 uM incubated for 48 hrs by sulforhodamine B assay relative to control; details: read-out: Activity
MDA-MB-435 = assay: Growth inhibition of human MDA-MB-435 cells incubated for 48 hrs by sulforhodamine B assay; details: for CC50: read-out: LC50 (the source's name); summary of the method: as §2
UACC-257 = assay: Growth inhibition of human UACC-257 cells assessed as cell growth at 100 uM incubated for 48 hrs by sulforhodamine B assay relative to control; details: read-out: Activity
RXF 393 [3] = assay: Growth inhibition of human RXF 393 cells assessed as cell growth at 0.1 uM incubated for 48 hrs by sulforhodamine B assay relative to control; details: read-out: Activity
MDA-MB-468 = assay: Growth inhibition of human MDA-MB-468 cells assessed as cell growth at 0.1 uM incubated for 48 hrs by sulforhodamine B assay relative to control; details: read-out: Activity
RPMI-8226 = assay: Growth inhibition of human RPMI-8226 cells assessed as cell growth at 100 uM incubated for 48 hrs by sulforhodamine B assay relative to control; details: read-out: Activity
NCI-H226 [4] = assay: Growth inhibition of human NCI-H226 cells assessed as cell growth at 0.1 uM incubated for 48 hrs by sulforhodamine B assay relative to control; details: read-out: Activity
OVCAR-5 = assay: Growth inhibition of human OVCAR-5 cells assessed as cell growth at 0.01 uM incubated for 48 hrs by sulforhodamine B assay relative to control; details: read-out: Activity
PC-3 [5] = assay: Growth inhibition of human PC-3 cells assessed as cell growth at 1 uM incubated for 48 hrs by sulforhodamine B assay relative to control; details: read-out: Activity
SNB-19 = assay: Growth inhibition of human SNB-19 cells assessed as cell growth at 100 uM incubated for 48 hrs by sulforhodamine B assay relative to control; details: read-out: Activity
UACC-62 [6] = assay: Growth inhibition of human UACC-62 cells incubated for 48 hrs by sulforhodamine B assay; summary of the method: as §1
UACC-62 [7] = assay: Growth inhibition of human UACC-62 cells assessed as cell growth at 100 uM incubated for 48 hrs by sulforhodamine B assay relative to control; details: read-out: Activity
CAKI-1 = assay: Growth inhibition of human CAKI-1 cells assessed as cell growth at 100 uM incubated for 48 hrs by sulforhodamine B assay relative to control; details: read-out: Activity
Summary of the method: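 NCI Developmental Therapeutics Program NCI60 panel. Compounds that were active in the 10 µM one-dose screen went on to dose–response testing. Growth at each concentration is expressed relative to untreated control (100%). GI50 (concentration giving 50% of maximal inhibition of proliferation) and TGI (concentration giving total growth inhibition) were derived from the curves.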

SK-MEL-5 = assay: Growth inhibition of human SK-MEL-5 cells incubated for 48 hrs by sulforhodamine B assay; summary of the method: as §1
T47D = assay: Growth inhibition of human T47D cells assessed as cell growth at 1 uM incubated for 48 hrs by sulforhodamine B assay relative to control; details: read-out: Activity
K562 = assay: Growth inhibition of human K562 cells incubated for 48 hrs by sulforhodamine B assay; summary of the method: as §2
HCT-15 = assay: Growth inhibition of human HCT-15 cells assessed as cell growth at 100 uM incubated for 48 hrs by sulforhodamine B assay relative to control; details: read-out: Activity
SF-268 = assay: Growth inhibition of human SF-268 cells assessed as cell growth at 0.1 uM incubated for 48 hrs by sulforhodamine B assay relative to control; details: read-out: Activity
PC-3 [8] = assay: Growth inhibition of human PC-3 cells assessed as cell growth at 100 uM incubated for 48 hrs by sulforhodamine B assay relative to control; details: read-out: Activity
MDA-MB-231 [9] = assay: Growth inhibition of human MDA-MB-231 cells assessed as cell growth at 0.01 uM incubated for 48 hrs by sulforhodamine B assay relative to control; details: read-out: Activity
NCI-H226 [10] = assay: Growth inhibition of human NCI-H226 cells assessed as cell growth at 1 uM incubated for 48 hrs by sulforhodamine B assay relative to control; details: read-out: Activity
NCI-H522 = assay: Growth inhibition of human NCI-H522 cells assessed as cell growth at 0.1 uM incubated for 48 hrs by sulforhodamine B assay relative to control; details: read-out: Activity
M14 [11] = assay: Growth inhibition of human M14 cells incubated for 48 hrs by sulforhodamine B assay; summary of the method: as §2
RXF 393 [12] = assay: Growth inhibition of human RXF 393 cells assessed as cell growth at 100 uM incubated for 48 hrs by sulforhodamine B assay relative to control; details: read-out: Activity
SR = assay: Growth inhibition of human SR cells assessed as cell growth at 100 uM incubated for 48 hrs by sulforhodamine B assay relative to control; details: read-out: Activity

Cc1cccc(NC(=O)c2sc3nc4c(cc3c2N)C(=O)CCC4)c1
growth at 0.1 µM (NCI/ADR-RES): 69%
growth at 0.01 µM (M14 [1]): 93%
TGI (OVCAR-4): ≥ 100 µM
CC50 (OVCAR-4): > 100 µM
growth at 1 µM (ACHN): 49%
growth at 0.1 µM (MDA-MB-231 [2]): 76%
GI50 (NCI-H460): 0.286 µM
LC50 (NCI-H460): > 100 µM
TGI (NCI-H460): ≥ 100 µM
GI50 (HOP-62): 0.331 µM
LC50 (HOP-62): > 100 µM
TGI (HOP-62): ≥ 100 µM
growth at 1 µM (HCT-116): 28%
growth at 0.01 µM (NCI-H23): 99%
growth at 100 µM (MCF7): -56%
GI50 (MDA-MB-435): 0.0297 µM
TGI (MDA-MB-435): 0.115 µM
CC50 (MDA-MB-435): 0.681 µM
growth at 100 µM (UACC-257): -16%
growth at 0.1 µM (RXF 393 [3]): 69%
growth at 0.1 µM (MDA-MB-468): 45%
growth at 100 µM (RPMI-8226): 21%
growth at 0.1 µM (NCI-H226 [4]): 94%
growth at 0.01 µM (OVCAR-5): 96%
growth at 1 µM (PC-3 [5]): 29%
growth at 100 µM (SNB-19): -74%
GI50 (UACC-62 [6]): 0.333 µM
LC50 (UACC-62 [6]): > 100 µM
TGI (UACC-62 [6]): ≥ 100 µM
growth at 100 µM (UACC-62 [7]): 33%
growth at 100 µM (CAKI-1): -22%
GI50 (SK-MEL-5): 0.169 µM
LC50 (SK-MEL-5): > 100 µM
TGI (SK-MEL-5): ≥ 100 µM
growth at 1 µM (T47D): 29%
GI50 (K562): 0.144 µM
LC50 (concentration killing 50% of cells) (K562): > 100 µM
TGI (K562): > 100 µM
growth at 100 µM (HCT-15): 5%
growth at 0.1 µM (SF-268): 93%
growth at 100 µM (PC-3 [8]): -26%
growth at 0.01 µM (MDA-MB-231 [9]): 99%
growth at 1 µM (NCI-H226 [10]): 57%
growth at 0.1 µM (NCI-H522): 51%
GI50 (M14 [11]): 0.165 µM
LC50 (concentration killing 50% of cells) (M14 [11]): > 100 µM
TGI (M14 [11]): ≥ 100 µM
growth at 100 µM (RXF 393 [12]): 5%

CCc1cccc(C)c1NC(=O)c1sc2nc3c(cc2c1N)C(=O)CCC3
growth at 0.1 µM (NCI/ADR-RES): 99%
growth at 0.01 µM (M14 [1]): 96%
GI50 (OVCAR-4): 0.01 µM
TGI (OVCAR-4): > 100 µM
CC50 (OVCAR-4): > 100 µM
growth at 1 µM (ACHN): 44%
growth at 0.1 µM (MDA-MB-231 [2]): 100%
GI50 (NCI-H460): 0.355 µM
LC50 (NCI-H460): > 100 µM
TGI (NCI-H460): 12.6 µM
GI50 (HOP-62): 0.679 µM
LC50 (HOP-62): > 100 µM
TGI (HOP-62): > 100 µM
growth at 1 µM (HCT-116): 28%
growth at 0.01 µM (NCI-H23): 99%
growth at 100 µM (MCF7): -1%
GI50 (MDA-MB-435): 0.148 µM
CC50 (MDA-MB-435): > 100 µM
growth at 100 µM (UACC-257): -13%
growth at 0.1 µM (RXF 393 [3]): 74%
growth at 0.1 µM (MDA-MB-468): 91%
growth at 100 µM (RPMI-8226): -39%
growth at 0.1 µM (NCI-H226 [4]): 94%
growth at 0.01 µM (OVCAR-5): 87%
growth at 1 µM (PC-3 [5]): 31%
growth at 100 µM (SNB-19): 34%
GI50 (UACC-62 [6]): 0.556 µM
LC50 (UACC-62 [6]): > 100 µM
TGI (UACC-62 [6]): > 100 µM
growth at 100 µM (UACC-62 [7]): 14%
growth at 100 µM (CAKI-1): 12%
GI50 (SK-MEL-5): 0.294 µM
LC50 (SK-MEL-5): 39 µM
TGI (SK-MEL-5): 151 µM
growth at 1 µM (T47D): 28%
GI50 (K562): 0.341 µM
LC50 (concentration killing 50% of cells) (K562): ≥ 100 µM
TGI (K562): 15.8 µM
growth at 100 µM (HCT-15): 7%
growth at 0.1 µM (SF-268): 96%
growth at 100 µM (PC-3 [8]): 18%
growth at 0.01 µM (MDA-MB-231 [9]): 97%
growth at 1 µM (NCI-H226 [10]): 67%
GI50 (M14 [11]): 0.367 µM
LC50 (concentration killing 50% of cells) (M14 [11]): > 100 µM
TGI (M14 [11]): 19.5 µM
growth at 100 µM (SR): -18%
growth at 100 µM (RXF 393 [12]): 5%
